Measurements as given in ChEMBL document CHEMBL2093137, “WHO-TDR NTD Screening”.
Converted amounts (≈) assume the structure as drawn.

Columns and labels:
Trypanosoma cruzi = experiment: WHO-TDR: Chagas disease; assay type: functional, organism-based, Homo sapiens; conditions: MRC5
Procedure, shortened: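 Intracellular amastigotes of the Trypanosoma cruzi Tulahuen CL2 beta-galactosidase strain, grown in MRC-5SV2 human lung fibroblast host cells, were tested in a whole-organism screen. The compounds came from a 10,000-member diverse Life Chemicals library that had been filtered for drug-likeness and reactive groups. Previously published standard procedures were followed, with a reference drug as positive control, and potency is reported as IC50.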

Brugia malayi = experiment: WHO-TDR: Lymphatic Filariasis; assay type: functional; set-up: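 tested at 10 µM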
Procedure, shortened: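 A diverse library of 10,000 compounds from Life Chemicals was screened against Brugia malayi microfilariae in a whole-organism assay. The library had been filtered for drug-likeness and reactive groups. Activity is given as percent inhibition and as IC50.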

Schistosoma mansoni = experiment: WHO-TDR: Schistosomiasis; assay type: functional; set-up: concentration or dose not given beside the values
Procedure, shortened: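 A diverse library of 10,000 compounds from Life Chemicals, filtered for drug-likeness and reactive groups, was screened against whole larval and/or adult Schistosoma mansoni worms of the Puerto Rican strain. Previously published standard procedures were followed, with a reference drug as positive control. Activity is given as percent inhibition and as IC50.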

Plasmodium falciparum K1 = experiment: WHO-TDR: Malaria; assay type: functional, organism-based, Homo sapiens; conditions: Erythrocyte
Procedure, shortened: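 Life Chemicals supplied the diverse library of 10,000 compounds, which had been filtered for drug-likeness and reactive groups. Each was screened against the K1 strain of Plasmodium falciparum at its intra-erythrocytic stage in human red blood cells, using previously published standard procedures and a reference drug as positive control. The table reports IC50 for antiplasmodial potency.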

Leishmania infantum = experiment: WHO-TDR: Leishmaniasis; assay type: functional, organism-based, Mus musculus; conditions: Macrophage
Procedure, shortened: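 IC50 values describe antiparasitic potency in this whole-organism screen. Leishmania infantum MHOM/MA(BE)/67 amastigotes were tested inside murine peritoneal macrophages against a 10,000-compound diverse Life Chemicals library. A reference drug served as positive control.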

[1] = WHO-TDR: Cytotoxicity; assay type: toxicity, cell-based; conditions: human, MRC5 cells
Onchocerca ochengi = experiment: WHO-TDR: Onchocerciasis; assay type: functional; set-up: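 at 12.5 µM on microfilariae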
Procedure, shortened: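 A diverse library of 10,000 compounds from Life Chemicals, filtered for drug-likeness and reactive groups, was screened against whole microfilariae of Onchocerca ochengi or Onchocerca lienalis. These animal pathogens served as stand-ins for the human parasite. Activity is given as percent inhibition and as IC50.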

[2] = tested on: Trypanosoma brucei brucei; experiment: WHO-TDR: Human African Trypanosomiasis (HAT); assay type: functional, organism-based; conditions: Squib-427
Procedure, shortened: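 Following previously published standard procedures, with reference drugs as positive controls, a whole-organism assay was run against bloodstream-form Trypanosoma brucei, Squib 427 strain. The compounds, 10,000 in all, came from a diverse Life Chemicals library filtered for drug-likeness and reactive groups. Reported values are IC50 for antiparasitic potency.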

Row | Structure (SMILES) | IC50 (Trypanosoma cruzi) [µg/mL] | % Inhibition (Brugia malayi) [%] | % Inhibition (Schistosoma mansoni) [%] | IC50 (Plasmodium falciparum K1) [µg/mL] | IC50 (Leishmania infantum) [µg/mL] | IC50 [1] [µg/mL] | % Inhibition (Onchocerca ochengi) [%] | IC50 [2] [µg/mL]
1 | Cc1ccc(C)c2sc(N(CCCn3ccnc3)C(=O)c3ccco3)nc12 | 1.49 (≈ 3.92 µM) | 0 | 0 | 0.45 (≈ 1.18 µM) | > 12.5 | 3.53 (≈ 9.28 µM) | 100 | 3.86 (≈ 10.2 µM)
2 | COc1cccc(NC(=O)N2CCN(c3ccc(Nc4cc(C)ccn4)nn3)CC2)c1 | > 12.6 | 0 | 0 | 9.16 (≈ 21.8 µM) | > 12.6 | > 12.6 | 100 | 5.21 (≈ 12.4 µM)
3 | O=C(Nc1ccccc1)N1CCN(c2ccc(Nc3ccccn3)nn2)CC1 | > 11.3 | 0 | 0 | > 11.3 | > 11.3 | 11.3 (≈ 30 µM) | 100 | > 11.3
4 | O=C1C=CC(=O)N1c1ccccc1F | 3.28 (≈ 17.2 µM) | 20 | 0 | > 5.73 | > 5.73 | 1.81 (≈ 9.48 µM) | 100 | > 5.73
5 | O=S(=O)(NCCNc1ccc(Nc2ccncc2)nn1)c1cc(Cl)ccc1Cl | > 13.2 | 0 | 0 | 9.79 (≈ 22.3 µM) | > 13.2 | > 13.2 | 100 | > 13.2
6 | O=S(=O)(NCC(c1cccs1)N1CCOCC1)c1ccc(Cl)s1 (centres undefined) | > 11.8 | 0 | 0 | > 11.8 | > 11.8 | > 11.8 | 100 | > 11.8
7 | O=c1c2nccnc2n(Cc2cccc(C(F)(F)F)c2)c(=O)n1Cc1ccc(F)cc1 | 1.19 (≈ 2.76 µM) | 0 | 25 | 7.26 (≈ 16.9 µM) | > 12.9 | 10 (≈ 23.2 µM) | 100 | 4.08 (≈ 9.49 µM)
8 | CCn1ccc(C(=O)Nc2ccc3nc(SC)sc3c2)n1 | > 9.55 | 0 | 0 | 0.955 (≈ 3 µM) | > 9.55 | > 9.55 | 100 | > 9.55
9 | Cc1ccc(-c2nc(CSc3nc(O)cc(C(F)(F)F)n3)c(C)o2)cc1 | > 11.4 | 20 | 0 | 11.4 (≈ 30 µM) | > 11.4 | > 11.4 | 100 | > 11.4
10 | O=C(NCCOc1ccc(-c2ccc(F)cc2)nn1)c1cccc(C(F)(F)F)c1 | > 12.2 | 25 | 0 | > 12.2 | > 12.2 | > 12.2 | 100 | > 12.2
11 | CCOc1ccccc1C(=O)Nc1sc(SCC(N)=O)nc1-c1ccccc1 | 7.06 (≈ 17.1 µM) | 0 | 0 | > 12.4 | > 12.4 | > 12.4 | 100 | 3.97 (≈ 9.6 µM)
12 | Cc1cc(-c2nnc(NC(=O)C3CCCCN3S(=O)(=O)c3cccs3)o2)nn1C (centres undefined) | 4.26 (≈ 9.75 µM) | 33.33 | 0 | > 13.1 | 4.24 (≈ 9.71 µM) | 4.91 (≈ 11.2 µM) | 100 | 4.14 (≈ 9.49 µM)
13 | COc1cccc(-c2cc(CC(=O)Nc3nc(C)cs3)no2)c1 | > 9.88 | 0 | 0 | 4.59 (≈ 13.9 µM) | > 9.88 | > 9.88 | 100 | > 9.88
